Laboratory results as given in ChEMBL document CHEMBL4602705, “Discovery of N-Cyano-sulfoximineurea Derivatives as Potent and Orally Bioavailable NLRP3 Inflammasome Inhibitors” (ACS Med Chem Lett, 2020).

What was measured:
[1] = molecular target: T1, NACHT, LRR and PYD domains-containing protein 3 (Homo sapiens, UniProt Q96P20); assay: Inhibition of NLRP3 inflammasome activation in LPS-primed human THP1 cells assessed as reduction in IL-1beta level preincubated for 1 hr followed by addition of ATP and nigericin further incubated for 1 hrs and measured post ATP addition 1 hr by ELISA method; assay type: cell-based, THP-1
[2] = molecular target: T1, NACHT, LRR and PYD domains-containing protein 3; assay: Inhibition of NLRP3 inflammasome activation in LPS-primed human THP1 cells assessed as reduction in IL-1beta level at 1 uM preincubated for 1 hr followed by addition of ATP and nigericin further incubated for 1 hrs and measured post ATP addition 1 hr by ELISA method relative to control; assay type: cell-based; conditions: THP-1
[3] = AUC in C57/BL6 mouse at 3 mg/kg, po measured up to 24 hrs by LC-MS/MS analysis; assay type: ADME, organism-based; set-up: dose 3 mg/kg, time < 24 hr, route oral; conditions: in vivo
Summary of the method: (§1)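 Mouse PK, composite design, n = 3 per time point, mean values. Dosed 3 mg/kg po in 1% Tween 80 + 99% (0.5%) methyl cellulose in water; 1 mg/kg iv in 5% NMP + 5% solutol + 90% normal saline for bioavailability reference.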

[4] = Half life in C57/BL6 mouse at 3 mg/kg, po measured up to 24 hrs by LC-MS/MS analysis; assay type: ADME, organism-based; conditions: in vivo; summary of the method: as §1
[5] = Oral bioavailability in C57/BL6 mouse at 3 mg/kg measured up to 24 hrs by LC-MS/MS analysis; assay type: ADME, organism-based; conditions: in vivo; summary of the method: as §1
[6] = system: Mus musculus; assay: Inhibition of LPS-induced serum IL-1beta production in C57/BL6 mouse at 10 mg/kg, po post-challenge with LPS for 2 hrs followed by ATP-challenge and measured after 30 mins by ELISA method relative to control; assay type: functional
Summary of the method: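 Acute LPS+ATP challenge model in female C57BL/6 mice, n = 6/group; single oral dose 10 mg/kg in 1% Tween 80 and 99% methyl cellulose (0.5%); IL-1β compared with vehicle control; error bars SEM.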

T1 sequence (Q96P20 whole entry, the tested form may be a part): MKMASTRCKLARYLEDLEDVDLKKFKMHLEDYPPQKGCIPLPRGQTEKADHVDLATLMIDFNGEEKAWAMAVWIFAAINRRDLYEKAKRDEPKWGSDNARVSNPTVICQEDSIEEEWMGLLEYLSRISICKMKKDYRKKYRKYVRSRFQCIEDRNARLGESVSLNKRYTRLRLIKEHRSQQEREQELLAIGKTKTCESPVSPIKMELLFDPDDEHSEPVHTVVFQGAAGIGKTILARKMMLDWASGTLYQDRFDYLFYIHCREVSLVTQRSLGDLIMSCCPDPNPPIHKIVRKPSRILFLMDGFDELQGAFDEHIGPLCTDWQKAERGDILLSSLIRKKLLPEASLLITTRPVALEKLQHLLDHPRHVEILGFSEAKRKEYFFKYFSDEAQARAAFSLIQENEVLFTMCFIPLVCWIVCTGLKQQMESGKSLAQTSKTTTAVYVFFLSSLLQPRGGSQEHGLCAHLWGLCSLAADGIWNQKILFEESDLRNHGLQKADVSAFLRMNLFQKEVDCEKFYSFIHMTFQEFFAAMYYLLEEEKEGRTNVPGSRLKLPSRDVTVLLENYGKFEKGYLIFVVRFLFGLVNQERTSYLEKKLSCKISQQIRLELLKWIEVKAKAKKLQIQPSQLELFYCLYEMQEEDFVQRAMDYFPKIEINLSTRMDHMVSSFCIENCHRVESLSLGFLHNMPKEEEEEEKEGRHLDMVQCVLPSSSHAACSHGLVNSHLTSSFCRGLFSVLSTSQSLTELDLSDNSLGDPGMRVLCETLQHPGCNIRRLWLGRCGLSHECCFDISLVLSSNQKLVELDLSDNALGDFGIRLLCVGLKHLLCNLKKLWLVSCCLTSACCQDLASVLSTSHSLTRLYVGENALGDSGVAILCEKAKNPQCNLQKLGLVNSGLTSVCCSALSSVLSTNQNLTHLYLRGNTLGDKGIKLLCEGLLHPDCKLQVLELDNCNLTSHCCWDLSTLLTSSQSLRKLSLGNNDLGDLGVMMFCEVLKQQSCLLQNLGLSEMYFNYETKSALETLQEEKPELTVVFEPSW

For `N#CC(NC(=O)Nc1c2c(cc3c1CCC3)CCC2)c1ccccc1` (stereo unspecified), the IC50 [1] was > 1000 nM and the inhibition [2] was < 50%.

Work on `Cc1ccc(S(=O)(=NC#N)NC(=O)Nc2c3c(cc4c2CCC4)CCC3)cc1` (stereo unspecified) yielded an AUC at 24 h [3] of 4200 ng·h/mL, a half-life [4] of 2.91 h and a bioavailability [5] of 56%. For the same compound, the inhibition in vivo at 10 mg/kg [6] was 44%.

With `Cc1ccc(S(=O)(=O)NC(=O)Cc2c3c(cc4c2CCC4)CCC3)cc1` the IC50 [1] was > 1000 nM.

Compound `N#CN=S(=O)(NC(=O)Nc1c2c(cc3c1CCC3)CCC2)c1cccc(C#N)c1` (stereo unspecified) has an AUC at 24 h [3] of 1200 ng·h/mL, a half-life [4] of 1.13 h and a bioavailability [5] of 40%.

With `Cc1ccc(S(=O)(=O)NS(=O)(=O)Nc2c3c(cc4c2CCC4)CCC3)cc1` the IC50 [1] was > 1000 nM.

With `N#CN=S(=O)(NC(=O)Nc1c2c(cc3c1CCC3)CCC2)c1cccnc1` (stereo unspecified) the AUC at 24 h [3] was 1280 ng·h/mL, the half-life [4] was 1.66 h and the bioavailability [5] was 24%.

Compound `N#CN=S(=O)(NC(=O)Nc1c2c(cc3c1CCC3)CCC2)c1ccc(C#N)cc1` (stereo unspecified) has an AUC at 24 h [3] of 800 ng·h/mL, a half-life [4] of 1.03 h and a bioavailability [5] of 27%.

In the case of `Cc1ccc(S(=O)(=O)NC(=O)C(O)c2c3c(cc4c2CCC4)CCC3)cc1` (stereo unspecified), the IC50 [1] is reported as > 1000 nM.

For `Cc1ccc(S(=O)(=Nc2ccn[nH]2)NC(=O)Nc2c3c(cc4c2CCC4)CCC3)cc1` (stereo unspecified), the IC50 [1] was > 1000 nM.

With `Cc1ccc(S(=O)(=O)NC(=O)C(=O)Nc2c3c(cc4c2CCC4)CCC3)cc1` the IC50 [1] was > 1000 nM.

In the case of `N#CN=S(=O)(NC(=O)Nc1c2c(cc3c1CCC3)CCC2)c1ccccn1` (stereo unspecified), the AUC at 24 h [3] is reported as 8200 ng·h/mL, the half-life [4] is reported as 5.2 h and the bioavailability [5] is reported as 97%. The inhibition in vivo at 10 mg/kg [6] was 57%.

For `Cc1ccc(S(=O)(=NC(N)=O)NC(=O)Nc2c3c(cc4c2CCC4)CCC3)cc1` (stereo unspecified), the IC50 [1] was > 1000 nM.

For `O=C(Nc1c2c(cc3c1CCC3)CCC2)NC1(c2ccccc2)COC1`, the IC50 [1] was > 1000 nM.

For `Cc1ccc(S(=O)(=O)Nc2c(Nc3c4c(cc5c3CCC5)CCC4)c(=O)c2=O)cc1`, the IC50 [1] was > 1000 nM.

For `Cc1ccc(S(=O)(=NCC(F)(F)F)NC(=O)Nc2c3c(cc4c2CCC4)CCC3)cc1` (stereo unspecified), the IC50 [1] was > 1000 nM.

For `Cc1ccc(S(=O)(=Nc2ccc(F)cc2)NC(=O)Nc2c3c(cc4c2CCC4)CCC3)cc1` (stereo unspecified), the IC50 [1] was > 1000 nM.

With `CC(=O)N=S(=O)(NC(=O)Nc1c2c(cc3c1CCC3)CCC2)c1ccc(C)cc1` (stereo unspecified) the IC50 [1] was > 1000 nM.

With `Cc1ccc(S(=O)(=NC#N)NC(=O)Nc2c3c(cc4c2CCC4)CCC3)cc1F` (stereo unspecified) the AUC at 24 h [3] was 3200 ng·h/mL, the half-life [4] was 2.38 h and the bioavailability [5] was 59%. For the same compound, the inhibition in vivo at 10 mg/kg [6] was 50%.

With `CCOC(=O)N=S(=O)(NC(=O)Nc1c2c(cc3c1CCC3)CCC2)c1ccc(C)cc1` (stereo unspecified) the IC50 [1] was > 1000 nM.

In the case of `Cc1ccc(S(=O)(=O)N/C(=N\C#N)Nc2c3c(cc4c2CCC4)CCC3)cc1`, the IC50 [1] is reported as > 1000 nM.

In the case of `CON=S(=O)(NC(=O)Nc1c2c(cc3c1CCC3)CCC2)c1ccc(C)cc1` (stereo unspecified), the IC50 [1] is reported as > 1000 nM.

For `O=C(Nc1c2c(cc3c1CCC3)CCC2)NC(c1ccccc1)C(F)(F)F` (stereo unspecified), the IC50 [1] was > 1000 nM and the inhibition [2] was < 50%.

With `Cc1ccc(S(=O)(=O)NC(=O)C(=O)c2c3c(cc4c2CCC4)CCC3)cc1` the IC50 [1] was > 1000 nM.

With `CN=S(=O)(NC(=O)Nc1c2c(cc3c1CCC3)CCC2)c1ccc(C)cc1` (stereo unspecified) the IC50 [1] was > 1000 nM.
